ChEMBL document CHEMBL4732114, “Design and structural optimization of novel 2H-benzo[h]chromene derivatives that target AcrB and reverse bacterial multidrug resistance” (Eur J Med Chem, 2021)
≈ marks a conversion by molar mass, not a printed value.

How the values were obtained:
[1] = Toxicity in multidrug-resistant Escherichia coli BW25113 assessed as growth inhibition by two-fold broth dilution method
[2] = Toxicity in multidrug-resistant Escherichia coli BW25113 harboring AcrB deletion mutant assessed as growth inhibition by two-fold broth dilution method
[3] = target: T1, Multidrug efflux pump subunit AcrB (Escherichia coli (strain K12)) (UniProt P31224); assay: Inhibition of AcrB in multidrug-resistant Escherichia coli BW25113 assessed as potentiation of erythromycin-induced antibacterial activity by measuring erythromycin MIC at 64 ug/ml by checkerboard titration method (reference value: 64 ug/ml); conditions: dose 64.0 µg/ml
T1 sequence (whole entry): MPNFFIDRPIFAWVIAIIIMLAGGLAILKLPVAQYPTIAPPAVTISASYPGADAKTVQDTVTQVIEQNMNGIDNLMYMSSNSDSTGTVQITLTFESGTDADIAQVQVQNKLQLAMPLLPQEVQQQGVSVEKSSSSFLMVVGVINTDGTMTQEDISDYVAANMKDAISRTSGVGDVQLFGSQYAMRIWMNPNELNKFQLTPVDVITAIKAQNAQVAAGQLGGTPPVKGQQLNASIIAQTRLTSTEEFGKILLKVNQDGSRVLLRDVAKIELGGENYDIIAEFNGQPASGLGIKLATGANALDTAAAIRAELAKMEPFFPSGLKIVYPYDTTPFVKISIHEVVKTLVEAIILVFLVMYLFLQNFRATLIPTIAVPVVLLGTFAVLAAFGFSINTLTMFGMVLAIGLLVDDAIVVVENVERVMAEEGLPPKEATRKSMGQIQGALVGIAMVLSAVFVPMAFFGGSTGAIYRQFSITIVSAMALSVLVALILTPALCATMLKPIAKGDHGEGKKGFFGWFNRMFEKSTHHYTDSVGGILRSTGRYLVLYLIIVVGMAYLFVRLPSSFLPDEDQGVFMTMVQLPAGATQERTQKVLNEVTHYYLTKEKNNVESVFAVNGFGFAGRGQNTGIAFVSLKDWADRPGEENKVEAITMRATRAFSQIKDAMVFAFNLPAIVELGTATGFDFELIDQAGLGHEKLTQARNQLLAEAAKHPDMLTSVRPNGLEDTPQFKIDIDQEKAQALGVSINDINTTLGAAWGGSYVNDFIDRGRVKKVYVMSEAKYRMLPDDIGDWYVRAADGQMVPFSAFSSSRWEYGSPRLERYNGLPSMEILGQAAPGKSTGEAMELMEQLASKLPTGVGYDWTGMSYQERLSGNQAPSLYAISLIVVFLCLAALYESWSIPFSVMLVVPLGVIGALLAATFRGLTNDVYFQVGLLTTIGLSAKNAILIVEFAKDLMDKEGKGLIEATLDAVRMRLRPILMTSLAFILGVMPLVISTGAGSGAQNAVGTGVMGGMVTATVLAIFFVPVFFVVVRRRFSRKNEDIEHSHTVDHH

[4] = target: T1, Multidrug efflux pump subunit AcrB (Escherichia coli (strain K12)); assay: Inhibition of AcrB in multidrug-resistant Escherichia coli BW25113 assessed as potentiation of tetraphenylphosphonium-induced antibacterial activity by measuring tetraphenylphosphonium MIC at 256 ug/ml by checkerboard titration method (reference value: 1024 ug/ml); conditions: dose 256.0 µg/ml
[5] = target: T1, Multidrug efflux pump subunit AcrB (Escherichia coli (strain K12)); assay: Inhibition of AcrB in multidrug-resistant Escherichia coli BW25113 assessed as potentiation of levofloxacin-induced antibacterial activity by measuring levofloxacin MIC at 16 ug/ml by checkerboard titration method (reference value: 0.06 ug/ml); conditions: dose 16.0 µg/ml
[6] = target: T1, Multidrug efflux pump subunit AcrB (Escherichia coli (strain K12)); assay: Inhibition of AcrB in multidrug-resistant Escherichia coli BW25113 assessed as potentiation of tetraphenylphosphonium-induced antibacterial activity by measuring tetraphenylphosphonium MIC at 32 ug/ml by checkerboard titration method (reference value: 1024 ug/ml); conditions: dose 32.0 µg/ml
[7] = target: T1, Multidrug efflux pump subunit AcrB (Escherichia coli (strain K12)); assay: Inhibition of AcrB in multidrug-resistant Escherichia coli BW25113 assessed as potentiation of chloramphenicol-induced antibacterial activity by measuring chloramphenicol MIC at 64 ug/ml by checkerboard titration method (reference value: 8 ug/ml); conditions: dose 64.0 µg/ml
[8] = target: T1, Multidrug efflux pump subunit AcrB (Escherichia coli (strain K12)); assay: Inhibition of AcrB in multidrug-resistant Escherichia coli BW25113 assessed as potentiation of tetraphenylphosphonium-induced antibacterial activity by measuring tetraphenylphosphonium MIC at 16 ug/ml by checkerboard titration method (reference value: 1024 ug/ml); conditions: dose 16.0 µg/ml
[9] = target: T1, Multidrug efflux pump subunit AcrB (Escherichia coli (strain K12)); assay: Inhibition of AcrB in multidrug-resistant Escherichia coli BW25113 assessed as potentiation of levofloxacin-induced antibacterial activity by measuring levofloxacin MIC at 32 ug/ml by checkerboard titration method (reference value: 0.06 ug/ml); conditions: dose 32.0 µg/ml
[10] = target: T1, Multidrug efflux pump subunit AcrB (Escherichia coli (strain K12)); assay: Inhibition of AcrB in multidrug-resistant Escherichia coli BW25113 assessed as potentiation of erythromycin-induced antibacterial activity by measuring erythromycin MIC at 32 ug/ml by checkerboard titration method (reference value: 64 ug/ml); conditions: dose 32.0 µg/ml
[11] = target: T1, Multidrug efflux pump subunit AcrB (Escherichia coli (strain K12)); conditions: Escherichia coli BW25113; dose 32.0 µg/ml
[12] = target: T1, Multidrug efflux pump subunit AcrB (Escherichia coli (strain K12)); assay: Inhibition of AcrB in multidrug-resistant Escherichia coli BW25113 assessed as potentiation of chloramphenicol-induced antibacterial activity by measuring chloramphenicol MIC at 16 ug/ml by checkerboard titration method (reference value: 8 ug/ml); conditions: dose 16.0 µg/ml
[13] = target: T1, Multidrug efflux pump subunit AcrB (Escherichia coli (strain K12)); assay: Inhibition of AcrB in multidrug-resistant Escherichia coli BW25113 assessed as potentiation of levofloxacin-induced antibacterial activity by measuring levofloxacin MIC at 256 ug/ml by checkerboard titration method (reference value: 0.06 ug/ml); conditions: dose 256.0 µg/ml
[14] = target: T1, Multidrug efflux pump subunit AcrB (Escherichia coli (strain K12)); assay: Inhibition of AcrB in multidrug-resistant Escherichia coli BW25113 assessed as potentiation of erythromycin-induced antibacterial activity by measuring erythromycin MIC at 128 ug/ml by checkerboard titration method (reference value: 64 ug/ml); conditions: dose 128.0 µg/ml
[15] = target: T1, Multidrug efflux pump subunit AcrB (Escherichia coli (strain K12)); assay: Inhibition of AcrB in multidrug-resistant Escherichia coli BW25113 assessed as potentiation of tetraphenylphosphonium-induced antibacterial activity by measuring tetraphenylphosphonium MIC at 64 ug/ml by checkerboard titration method (reference value: 1024 ug/ml); conditions: dose 64.0 µg/ml
[16] = target: T1, Multidrug efflux pump subunit AcrB (Escherichia coli (strain K12)); conditions: Escherichia coli BW25113; dose 256.0 µg/ml
[17] = target: T1, Multidrug efflux pump subunit AcrB (Escherichia coli (strain K12)); assay: Inhibition of AcrB in multidrug-resistant Escherichia coli BW25113 assessed as potentiation of levofloxacin-induced antibacterial activity by measuring levofloxacin MIC at 128 ug/ml by checkerboard titration method (reference value: 0.06 ug/ml); conditions: dose 128.0 µg/ml
[18] = target: T1, Multidrug efflux pump subunit AcrB (Escherichia coli (strain K12)); conditions: Escherichia coli BW25113; dose 16.0 µg/ml
[19] = target: T1, Multidrug efflux pump subunit AcrB (Escherichia coli (strain K12)); assay: Inhibition of AcrB in multidrug-resistant Escherichia coli BW25113 assessed as potentiation of chloramphenicol-induced antibacterial activity by measuring chloramphenicol MIC at 256 ug/ml by checkerboard titration method (reference value: 8 ug/ml); conditions: dose 256.0 µg/ml
[20] = target: T1, Multidrug efflux pump subunit AcrB (Escherichia coli (strain K12)); assay: Inhibition of AcrB in multidrug-resistant Escherichia coli BW25113 assessed as potentiation of erythromycin-induced antibacterial activity by measuring erythromycin MIC at 16 ug/ml by checkerboard titration method (reference value: 64 ug/ml); conditions: dose 16.0 µg/ml
[21] = target: T1, Multidrug efflux pump subunit AcrB (Escherichia coli (strain K12)); assay: Inhibition of AcrB in multidrug-resistant Escherichia coli BW25113 assessed as potentiation of chloramphenicol-induced antibacterial activity by measuring chloramphenicol MIC at 32 ug/ml by checkerboard titration method (reference value: 8 ug/ml); conditions: dose 32.0 µg/ml
[22] = target: T1, Multidrug efflux pump subunit AcrB (Escherichia coli (strain K12)); conditions: Escherichia coli BW25113; dose 128.0 µg/ml
[23] = target: T1, Multidrug efflux pump subunit AcrB (Escherichia coli (strain K12)); assay: Inhibition of AcrB in multidrug-resistant Escherichia coli BW25113 assessed as potentiation of erythromycin-induced antibacterial activity by measuring erythromycin MIC at 256 ug/ml by checkerboard titration method (reference value: 64 ug/ml); conditions: dose 256.0 µg/ml
[24] = target: T1, Multidrug efflux pump subunit AcrB (Escherichia coli (strain K12)); assay: Inhibition of AcrB in multidrug-resistant Escherichia coli BW25113 assessed as potentiation of levofloxacin-induced antibacterial activity by measuring levofloxacin MIC at 64 ug/ml by checkerboard titration method (reference value: 0.06 ug/ml); conditions: dose 64.0 µg/ml
[25] = target: T1, Multidrug efflux pump subunit AcrB (Escherichia coli (strain K12)); assay: Inhibition of AcrB in multidrug-resistant Escherichia coli BW25113 assessed as potentiation of chloramphenicol-induced antibacterial activity by measuring chloramphenicol MIC at 128 ug/ml by checkerboard titration method (reference value: 8 ug/ml); conditions: dose 128.0 µg/ml
[26] = target: T1, Multidrug efflux pump subunit AcrB (Escherichia coli (strain K12)); assay: Inhibition of AcrB in multidrug-resistant Escherichia coli BW25113 assessed as potentiation of tetraphenylphosphonium-induced antibacterial activity by measuring tetraphenylphosphonium MIC at 128 ug/ml by checkerboard titration method (reference value: 1024 ug/ml); conditions: dose 128.0 µg/ml
[27] = target: T1, Multidrug efflux pump subunit AcrB (Escherichia coli (strain K12)); conditions: Escherichia coli BW25113; dose 64.0 µg/ml
[28] = test system: Escherichia coli; assay: Antibacterial activity against multidrug-resistant Escherichia coli BW25113 harboring AcrB deletion mutant by two-fold broth dilution method; assay type: functional
Outline: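 Two-fold broth dilution MIC against an isogenic BW25113 strain with AcrB deleted, run alongside the AcrB-expressing parent. The test was done to define sub-inhibitory levels for later checkerboard work.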

With `CC1CN(C(=O)c2cc3c(OCc4ccc([N+](=O)[O-])cc4)cccc3c3c2CCC(C)(C)O3)CC(C)O1` (centres undefined) the MIC [1] was over 512 µg/mL and the MIC [2] was over 128 µg/mL.

Compound `C[C@@H](Cc1ccc(O)c(O)c1)[C@@H](C)Cc1ccc(O)c(O)c1` has an MIC [3] of 64 µg/mL, an MIC [4] of 64 µg/mL and an MIC [5] of 0.06 µg/mL. It also gave an MIC [6] of 1020 µg/mL, an MIC [7] of 8 µg/mL and an MIC [8] of 1020 µg/mL. It also gave an MIC [9] of 0.06 µg/mL, an MIC [10] of 64 µg/mL and an MIC [11] of 16 µg/mL (≈ 52.9 µM). For the same compound, the MIC [12] was 8 µg/mL, the MIC [13] was 0.03 µg/mL and the MIC [14] was 64 µg/mL. It also gave an MIC [15] of 1020 µg/mL, an MIC [16] of 16 µg/mL (≈ 52.9 µM) and an MIC [17] of 0.03 µg/mL. For the same compound, the MIC [18] was 16 µg/mL (≈ 52.9 µM), the MIC [19] was 2 µg/mL and the MIC [20] was 64 µg/mL. It also gave an MIC [21] of 8 µg/mL, an MIC [22] of 16 µg/mL (≈ 52.9 µM) and an MIC [23] of 32 µg/mL. For the same compound, the MIC [24] was 0.03 µg/mL, the MIC [25] was 4 µg/mL and the MIC [26] was 128 µg/mL. For the same compound, the MIC [27] was 16 µg/mL (≈ 52.9 µM).

`CO[C@H]1/C=C/O[C@@]2(C)Oc3c(C)c(O)c4c(O)c(c(/C=N/N5CCN(C)CC5)c(O)c4c3C2=O)NC(=O)/C(C)=C\C=C\[C@H](C)[C@H](O)[C@@H](C)[C@@H](O)[C@@H](C)[C@H](OC(C)=O)[C@@H]1C` [RIFAMPIN] gave an MIC [28] of 16 µg/mL (≈ 19.4 µM).

`CC[C@H]1OC(=O)[C@H](C)[C@@H](O[C@H]2C[C@@](C)(OC)[C@@H](O)[C@H](C)O2)[C@H](C)[C@@H](O[C@@H]2O[C@H](C)C[C@H](N(C)C)[C@H]2O)[C@](C)(O)C[C@@H](C)C(=O)[C@H](C)[C@@H](O)[C@]1(C)O` [ERYTHROMYCIN] gave an MIC [28] of 4 µg/mL (≈ 5.45 µM).
